RGS4 act – potentiators or activators of RGS4; HEK293 M3R/inducible RGS4, carbachol calcium flux Fluo4; active compounds read low; B-score at 10 µM; actives 0.92% (n = 310,000); AID 463111;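 active means B-score of the integrated calcium signal more than 4 SD below the library mean, with starting fluorescence not abnormally high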;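 further: negative B-score means reduced calcium response which marks RGS4 activation or potentiation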
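Also added: carbachol at ECmax as muscarinic agonist stimulus; Assay system: HEK293 cells with stable M3R and inducible RGS4; Timing: overnight RGS4 induction, 30 min dye load 37 °C, 20 min compound RT; Measured by: Fluo4-AM (2 µM) calcium-flux fluorescence, kinetic read.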
MrgX1 ag – activates human MrgX1 receptor signaling; Q96LB2; actives 0.44% (n = 310,000); B-score at 10 µM; MrgX1-HEK293 cells, Fluo-4 calcium fluorescence, agonist mode; active compounds read high; AID 588627;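 active means calcium response B-score plate-corrected fluorescence ratio at least 3 library SD, with starting fluorescence B-score inside 5 SD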
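Test system: HEK293 cells stably expressing human MrgX1 receptor; Input: fifteen thousand cells per well; Dosing: compound delivered in addition one of three; Schedule: overnight seeding, then 1 h dark dye loading; Technique: Fluo-4 NW calcium fluorescence; Measure: B-scored fluorescence response ratio; Controls: positive and negative controls per plate.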
MrgX1 PAM – human MrgX1 positive allosteric modulation, primary screen; AID 588675; B-score at 10 µM; MrgX1-HEK293, Fluo-4 calcium flux, FDSS; active compounds read high; Q96LB2; actives 0.63% (n = 310,000);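 active means plate-corrected calcium response at least 3 library SD above typical, normal starting fluorescence, not activating the receptor alone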;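 further: compound read alongside a low EC10 to EC30 dose of BAM8-22 agonist; peak minus trough fluorescence over baseline measured at the second addition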
MrgX1 antag – blocks BAM8-22 activation of human MrgX1 receptor; Q96LB2; MRGX1-HEK293 calcium flux, Fluo-4, BAM8-22 antagonism; active compounds read low; B-score at 10 µM; actives 1.3% (n = 310,000);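 active means calcium-response B-score plate-corrected more than 3 library SD below zero, starting fluorescence within 5 deviations, no agonist response on first addition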;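 further: peak minus trough fluorescence over baseline after final BAM8-22 challenge near maximal dose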
RGS4 block – inhibitors of human RGS4; P49798; B-score at 10 µM; HEK293 M3R/RGS4 inducible, Fluo-4 calcium flux; active compounds read high; triggered by carbachol at its EC20; actives 0.45% (n = 310,000);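 active means B-score, a plate-corrected calcium signal, over three deviations above library mean, with baseline fluorescence within five deviations of library mean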;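 further: RGS4 expression induced by doxycycline in cells with stable M3 receptor; B-score is computed from the integrated fluorescence ratio over baseline after carbachol; higher B-score means a larger calcium signal and so more RGS4 inhibition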
Target sequence (P49798 whole entry, looked up): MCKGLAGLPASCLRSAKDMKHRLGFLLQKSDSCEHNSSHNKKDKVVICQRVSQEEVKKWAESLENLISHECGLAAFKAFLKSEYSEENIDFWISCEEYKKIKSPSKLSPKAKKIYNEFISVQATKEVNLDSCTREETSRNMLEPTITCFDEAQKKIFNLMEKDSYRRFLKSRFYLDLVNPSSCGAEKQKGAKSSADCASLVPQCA
RGS4 block valid – validation of RGS4 inhibitors; calcium response, % at 10 µM; shares compounds with RGS4 block; actives 65% (n = 1,700); HEK293 M3R/RGS4, carbachol calcium Fluo-4 fluorescence; carbachol added at its EC20; 0 = buffer wells, 100 = carbachol control;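 active means duplicate-averaged calcium response above the buffer-only control mean plus 5 SD of those controls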;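 further: integrated fluorescence ratio F max minus min over baseline F0; higher response in RGS4-induced cells means RGS4 inhibition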
RGS4 uninduced – non-induced cell nonspecific activity of RGS4 inhibitors. HEK293 M3R non-induced, carbachol calcium Fluo-4; submaximal (EC20) carbachol stimulus; buffer wells 0%, carbachol control wells 100%. actives 20% (n = 1,900). shares compounds with RGS4 block. activity (percent), % at 10 µM; call rule not given here;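 further: RGS4 induction absent so cells express M3R without RGS4; higher means more calcium signal and flags a non-specific hit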
RGS4 inh ctr2 – second counter-screen for RGS4 inhibitors: non-induced cells without carbachol; actives 22% (n = 1,900); HEK293 M3R/RGS4 non-induced, Fluo-4 calcium, no carbachol; normalised: buffer wells 0%, carbachol wells 100%; shares compounds with RGS4 block; AID 493001; calcium response (agonist-mode artifact), % at 10 µM;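 active means duplicate-averaged calcium rise in uninduced cells above buffer wells' mean plus 5 SD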
* = called active by the depositor; i = inactive; · = no result shown. Hits are enriched below; roughly 3.5% of the tested compounds scored in any of these assays.

SMILES | RGS4 act | MrgX1 ag | MrgX1 PAM | MrgX1 antag | RGS4 block | RGS4 block valid | RGS4 uninduced | RGS4 inh ctr2
N#Cc1c(-c2ccccc2)c(-c2ccccc2)nn(CC(=O)NNC(=O)Nc2ccc(Cl)cc2)c1=O | i | i | i | i | i | · | i | i
CC(=O)N1N=C(c2c(-c3ccccc3)c3cc(Br)ccc3[nH]c2=O)CC1c1ccco1 (stereo not given) | i | i | i | i | 7.5* | 20%* | i | i
COC(=O)c1nc(N)sc1C | i | i | i | i | i | · | · | ·
COc1ccc(/C=C2/C(=O)N(c3ccccc3)N=C2C)cc1 | i | i | i | i | i | · | · | ·
O=c1c2ccccc2nc(CSc2nnnn2-c2ccccc2)n1-c1ccccc1Cl | i | i | i | i | i | · | · | ·
Cc1ccc(S(=O)(=O)N(C)c2ccc(C(=O)Nc3ccc(C)cn3)cc2)cc1 | i | i | i | i | i | · | · | ·
Cc1cccc2c1NC(=O)C2(c1ccc(O)cc1)c1ccc(O)cc1 | i | i | i | i | 8.6* | 10%* | i | i
Cc1ccc(Nc2nc(N)nc(CN3CCN(Cc4ccc5c(c4)OCO5)CC3)n2)cc1C | i | · | · | · | i | i | i | i
CC(Nc1nc(-c2cccc(Br)c2)cs1)c1nc2cc(Cl)c(N3CCCCC3)cc2n1CCOCCO (stereo not given) | i | i | i | i | 8.2* | 10%* | i | i
CSc1nc(-c2ccccc2)nn1C(=O)c1ccco1 | i | i | i | i | i | i | i | i
O=c1c(O)c(-c2ccc(O)c(O)c2)oc2cc(O)cc(O)c12 | i | i | 8.8* | i | 5* | 34%* | 40%* | i
CC1Cc2ccccc2N1Cc1nc2scc(-c3cccs3)c2c(=O)[nH]1 (stereo not given) | i | i | i | i | 9.3* | i | i | i
CCOc1ccc(S(=O)(=O)Nc2ncn[nH]2)cc1 | i | i | i | i | i | · | · | ·
COc1ccc([C@@H]2CC=C(C(=O)O)[C@H](c3ccccc3F)N2S(=O)(=O)c2ccc(C)cc2)cc1OC | · | i | i | i | · | · | · | ·
Cn1ncc(Cl)c1C(=O)Nc1nc2ccc(Cl)cc2s1 | i | i | i | i | i | · | · | ·
O=c1[nH][nH]c(-c2ccccc2O)c1C(C[N+](=O)[O-])c1ccccc1 (stereo not given) | i | i | i | i | i | i | i | i
CC(=O)Oc1cc2c(cc1Cl)C1(CC(c3ccccc3Cl)O2)CC(C)(C)NC(=S)N1 (stereo not given) | i | i | i | i | 5* | 9.0%* | i | i
COCCn1c(NCc2ccco2)nc2c1c(=O)[nH]c(=O)n2C | i | i | i | i | i | · | · | ·
CCCN(C(=O)c1ccco1)c1nnc(-c2cccc(C)c2)s1 | i | i | i | i | i | · | · | ·
CCOC(=O)c1c(-c2ccccc2)csc1NC(=O)CSc1nc(N)cc(N)n1 | i | i | i | i | 5.5* | 6.0%* | i | i
CCCCCCC(=O)N/N=C1\CCCc2ccccc21 | i | i | i | i | i | · | · | ·
O=C1Nc2ccc(S(=O)(=O)N3CCCC3C(=O)O)c3cccc1c23 (stereo not given) | i | i | i | i | 5.5* | i | i | i
CCCCNC(=S)N(CCO)Cc1cc2cc3c(cc2[nH]c1=O)OCCO3 | i | i | i | i | i | i | i | i
Cc1ccc2nc(-c3ccncc3)c(NC3CCCC3)n2c1 | i | i | i | i | i | · | · | ·
